Data: ChEMBL document CHEMBL1145831 (J Med Chem, 2003)

Assays:
Mus musculus [1] = assay: In vivo antitumor activity against murine pancreatic adenocarcinoma and measured as number of deaths on a schedule of 3-10 days and at a total dose of 32 mg/kg; type: ADME, organism-based; parameters: dose 32 mg/kg
Procedure, shortened: (§1)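 Mice bearing drug-sensitive murine pancreatic adenocarcinoma Panc-03 were dosed on the listed days at the listed total doses. Dosing solutions were made in water from stock solutions and injected within 20 min. Chlorohydrin solutions were acidified with 0.05% citric acid. Tolerance was recorded as body weight loss and number of deaths.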

Mus musculus [2] = assay: Ratio of the median tumor weight in the treatment group over the median tumor weight in the control group on a schedule of 3-9 days and at a total dose of 42 mg/kg; type: functional
Procedure, shortened: (§2)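 Panc-03 murine pancreatic adenocarcinoma in mice, with injectable solutions prepared in water from stock and given within 20 min; chlorohydrins were acidified with 0.05% citric acid. %T/C is median tumor weight of the treated group over that of the control group × 100, calculated when control median tumor weight reaches 1 g. T/C ≤ 42% is taken as significant activity.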

Mus musculus [3] = assay: In vivo antitumor activity against murine pancreatic adenocarcinoma and measured as % weight loss on a schedule of 3-9 days and at a total dose of 42 mg/kg; type: functional; procedure, shortened: as §1
Mus musculus [4] = assay: In vivo antitumor activity against murine pancreatic adenocarcinoma and measured as % weight loss on a schedule of 3-10 days and at a total dose of 32 mg/kg; type: functional; procedure, shortened: as §1
CCRF-CEM = assay: In vitro growth inhibitory activity in the human CCRF-CEM leukemia cell line.; type: functional, cell-based
Procedure, shortened: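 CCRF-CEM human leukemia cells in log phase, 4.8 × 10⁴ cells per 2 mL well. Medium was RPMI-1640 with 10% dialyzed FBS and 25 mM HEPES. Compounds were serially diluted 1:3 in DMSO and added to duplicate wells, with DMSO-only controls, at 0.5% final DMSO. Cells were exposed 72 h at 37 °C in humidified 5% CO₂, then counted. IC50 in nM.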

Mus musculus [5] = assay: In vivo antitumor activity against murine pancreatic adenocarcinoma and measured as number of deaths on a schedule of 3-9 days and at a total dose of 42 mg/kg; type: ADME, organism-based; parameters: dose 42 mg/kg; procedure, shortened: as §1
Mus musculus [6] = assay: Ratio of the median tumor weight in the treatment group over the median tumor weight in the control group on a schedule of 3-10 days and at a total dose of 32 mg/kg; type: functional; procedure, shortened: as §2
Mus musculus [7] = assay: In vivo antitumor activity against murine pancreatic adenocarcinoma and measured as % weight loss on a schedule of 3,4,6,10 days and at a total dose of 3.5 mg/kg; type: functional; procedure, shortened: as §1
Mus musculus [8] = assay: In vivo antitumor activity against murine pancreatic adenocarcinoma and measured as number of deaths on a schedule of 3,4,6 days and at a total dose of 6 mg/kg; type: ADME, organism-based; parameters: dose 6 mg/kg; conditions: 144 h; procedure, shortened: as §1
Mus musculus [9] = assay: In vivo antitumor activity against murine pancreatic adenocarcinoma and measured as number of deaths on a schedule of 3,4,6,10 days and at a total dose of 3.5 mg/kg; type: ADME, organism-based; parameters: dose 3.5 mg/kg; conditions: 240 h; procedure, shortened: as §1
Mus musculus [10] = assay: Ratio of the median tumor weight in the treatment group over the median tumor weight in the control group on a schedule of 3,4,6,10 days and at a total dose of 3.5 mg/kg; type: functional; procedure, shortened: as §2
Mus musculus [11] = assay: In vivo antitumor activity against murine pancreatic adenocarcinoma and measured as % weight loss on a schedule of 3,4,6 days and at a total dose of 6 mg/kg; type: functional; procedure, shortened: as §1
Mus musculus [12] = assay: In vivo antitumor activity against murine pancreatic adenocarcinoma and measured as % weight loss on a schedule of 3,4,6 days and at a total dose of 12 mg/kg; type: functional; procedure, shortened: as §1
Mus musculus [13] = assay: In vivo antitumor activity against murine pancreatic adenocarcinoma and measured as number of deaths on a schedule of 3,4,6 days and at a total dose of 12 mg/kg; type: ADME, organism-based; parameters: dose 12 mg/kg; conditions: 144 h; procedure, shortened: as §1
Mus musculus [14] = assay: Ratio of the median tumor weight in the treatment group over the median tumor weight in the control group on a schedule of 3,5 days and at a total dose of 1 mg/kg; type: functional; procedure, shortened: as §2
Mus musculus [15] = assay: In vivo antitumor activity against murine pancreatic adenocarcinoma and measured as % weight loss on a schedule of 3 days and at a total dose of 2 mg/kg; type: functional; procedure, shortened: as §1
Mus musculus [16] = assay: Ratio of the median tumor weight in the treatment group over the median tumor weight in the control group on a schedule of 3,5 days and at a total dose of 1.6 mg/kg; type: functional; procedure, shortened: as §2
Mus musculus [17] = assay: In vivo antitumor activity against murine pancreatic adenocarcinoma and measured as number of deaths on a schedule of 3,5 days and at a total dose of 1 mg/kg; type: ADME, organism-based; parameters: dose 1 mg/kg; conditions: 120 h; procedure, shortened: as §1
Mus musculus [18] = assay: In vivo antitumor activity against murine pancreatic adenocarcinoma and measured as % weight loss on a schedule of 3,5 days and at a total dose of 1.6 mg/kg; type: functional; procedure, shortened: as §1
Mus musculus [19] = assay: In vivo antitumor activity against murine pancreatic adenocarcinoma and measured as number of deaths on a schedule of 3,5 days and at a total dose of 1.6 mg/kg; type: ADME, organism-based; parameters: dose 1.6 mg/kg; conditions: 120 h; procedure, shortened: as §1
Mus musculus [20] = assay: Ratio of the median tumor weight in the treatment group over the median tumor weight in the control group on a schedule of 3 days and at a total dose of 2 mg/kg; type: functional; procedure, shortened: as §2
Mus musculus [21] = assay: In vivo antitumor activity against murine pancreatic adenocarcinoma and measured as % weight loss on a schedule of 3,5 days and at a total dose of 1 mg/kg; type: functional; procedure, shortened: as §1
Mus musculus [22] = assay: In vivo antitumor activity against murine pancreatic adenocarcinoma and measured as number of deaths on a schedule of 3 days and at a total dose of 2 mg/kg; type: ADME, organism-based; parameters: dose 2 mg/kg; conditions: 72 h; procedure, shortened: as §1
Mus musculus [23] = assay: In vivo antitumor activity against murine pancreatic adenocarcinoma and measured as number of deaths on a schedule of 3,8days and at a total dose of 16 mg/kg; type: ADME, organism-based; parameters: dose 16 mg/kg; conditions: 192 h; procedure, shortened: as §1
Mus musculus [24] = assay: Ratio of the median tumor weight in the treatment group over the median tumor weight in the control group on a schedule of 3,8days and at a total dose of 16 mg/kg; type: functional
Procedure, shortened: (§3)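 Mice bearing the drug-sensitive murine pancreatic adenocarcinoma Panc-03. Dosing solutions were made in water from stock solutions and injected within 20 min of preparation; chlorohydrins were acidified with 0.05% citric acid. T/C (%) = median tumor weight of the treated group ÷ median tumor weight of controls × 100, calculated when control median tumor weight reached 1 g.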

Mus musculus [25] = assay: Log cell kill of tumor bearing mice on a schedule of 3,8days and at a total dose of 16 mg/kg; type: functional, organism-based; parameters: dose 16 mg/kg
Procedure, shortened: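 Panc-03 murine pancreatic adenocarcinoma in mice. Aqueous dosing solutions were prepared from stocks and injected within 20 min; chlorohydrins were acidified with 0.05% citric acid. Log cell kill was calculated from tumor growth delay, the difference in days between treated and control animals to reach 1000 mg tumor weight.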

Mus musculus [26] = assay: In vivo antitumor activity against murine pancreatic adenocarcinoma and measured as % weight loss on a schedule of 3,8days and at a total dose of 16 mg/kg; type: functional
Procedure, shortened: (§4)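 Body weight loss was tracked in mice implanted with the Panc-03 murine pancreatic adenocarcinoma. Injections were given within 20 min of aqueous preparation from stock solutions, with chlorohydrins acidified using 0.05% citric acid.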

Mus musculus [27] = assay: Ratio of the median tumor weight in the treatment group over the median tumor weight in the control group on a schedule of 3,5,7 days and at a total dose of 18 mg/kg; type: functional; procedure, shortened: as §3
Mus musculus [28] = assay: Ratio of the median tumor weight in the treatment group over the median tumor weight in the control group on a schedule of 3,5,7 days and at a total dose of 36 mg/kg; type: functional; procedure, shortened: as §3
Mus musculus [29] = assay: In vivo antitumor activity against murine pancreatic adenocarcinoma and measured as number of deaths on a schedule of 3,5,7 days and at a total dose of 18 mg/kg; type: ADME, organism-based; parameters: dose 18 mg/kg; conditions: 168 h; procedure, shortened: as §1
Mus musculus [30] = assay: Ratio of the median tumor weight in the treatment group over the median tumor weight in the control group on a schedule of 3,5,7 days and at a total dose of 9 mg/kg; type: functional; procedure, shortened: as §3
Mus musculus [31] = assay: In vivo antitumor activity against murine pancreatic adenocarcinoma and measured as number of deaths on a schedule of 3,5,7 days and at a total dose of 36 mg/kg; type: ADME, organism-based; parameters: dose 36 mg/kg; conditions: 168 h; procedure, shortened: as §1
Mus musculus [32] = assay: In vivo antitumor activity against murine pancreatic adenocarcinoma and measured as % weight loss on a schedule of 3,5,7 days and at a total dose of 36 mg/kg; type: functional; procedure, shortened: as §4
Mus musculus [33] = assay: In vivo antitumor activity against murine pancreatic adenocarcinoma and measured as number of deaths on a schedule of 3,5,7 days and at a total dose of 9 mg/kg; type: ADME, organism-based; parameters: dose 9 mg/kg; conditions: 168 h; procedure, shortened: as §1
Mus musculus [34] = assay: In vivo antitumor activity against murine pancreatic adenocarcinoma and measured as % weight loss on a schedule of 3,5,7 days and at a total dose of 18 mg/kg; type: functional; procedure, shortened: as §4
Mus musculus [35] = assay: In vivo antitumor activity against murine pancreatic adenocarcinoma and measured as % weight loss 3,5,7 days and at a total dose of 9 mg/kg; type: functional; procedure, shortened: as §4
Mus musculus [36] = assay: Ratio of the median tumor weight in the treatment group over the median tumor weight in the control group on a schedule of 1-6 days and at a total dose of 72 mg/kg; type: functional; procedure, shortened: as §2
Mus musculus [37] = assay: Ratio of the median tumor weight in the treatment group over the median tumor weight in the control group on a schedule of 1-6 days and at a total dose of 162 mg/kg; type: functional; procedure, shortened: as §2
Mus musculus [38] = assay: In vivo antitumor activity against murine pancreatic adenocarcinoma and measured as number of deaths on a schedule of 1-6 days and at a total dose of 162 mg/kg; type: ADME, organism-based; parameters: dose 162 mg/kg; procedure, shortened: as §1
Mus musculus [39] = assay: In vivo antitumor activity against murine pancreatic adenocarcinoma and measured as number of deaths on a schedule of 1-6 days and at a total dose of 72 mg/kg; type: ADME, organism-based; parameters: dose 72 mg/kg; procedure, shortened: as §1
Mus musculus [40] = assay: In vivo antitumor activity against murine pancreatic adenocarcinoma and measured as % weight loss on a schedule of 1-6 days and at a total dose of 162 mg/kg; type: functional; procedure, shortened: as §1
Mus musculus [41] = assay: In vivo antitumor activity against murine pancreatic adenocarcinoma and measured as % weight loss on a schedule of 1-6 days and at a total dose of 72 mg/kg; type: functional; procedure, shortened: as §1

COc1ccc(C[C@H]2NC(=O)/C=C/C[C@@H]([C@H](C)[C@H]3O[C@@H]3c3ccccc3)OC(=O)[C@H](CC(C)C)OC(=O)C(C)(C)CNC2=O)cc1Cl [CRYPTOPHYCIN 52]
Death (Mus musculus [1]): 0
T/C (Mus musculus [2]): 1%
Weight loss (Mus musculus [3]): -9.6%
Weight loss (Mus musculus [4]): 1.6%
IC50 (CCRF-CEM): 0.022 nM
Death (Mus musculus [5]): 3
T/C (Mus musculus [6]): 3%

COc1ccc(C[C@H]2NC(=O)/C=C/C[C@@H]([C@H](C)[C@H]3O[C@@H]3c3ccc(CO)cc3)OC(=O)[C@H](CC(C)C)OC(=O)C(C)(C)CNC2=O)cc1Cl
Weight loss (Mus musculus [7]): 10.5%
Death (Mus musculus [8]): 1
Death (Mus musculus [9]): 0
T/C (Mus musculus [10]): 14%
IC50 (CCRF-CEM): 0.004 nM
Weight loss (Mus musculus [11]): -19.5%
Weight loss (Mus musculus [12]): -18.4%
Death (Mus musculus [13]): 4

COc1ccc(C[C@H]2NC(=O)/C=C/C[C@@H]([C@H](C)[C@@H](O)[C@@H](Cl)c3ccc(CN4CCNCC4)cc3)OC(=O)[C@H](CC(C)C)OC(=O)C(C)(C)CNC2=O)cc1Cl.Cl.Cl
T/C (Mus musculus [14]): 33%
Weight loss (Mus musculus [15]): -26%
T/C (Mus musculus [16]): 0%
Death (Mus musculus [17]): 0
Weight loss (Mus musculus [18]): -16%
Death (Mus musculus [19]): 0
T/C (Mus musculus [20]): 8%
IC50 (CCRF-CEM): 0.021 nM
Weight loss (Mus musculus [21]): -3%
Death (Mus musculus [22]): 2

COc1cccc2c1C(=O)c1c(O)c3c(c(O)c1C2=O)C[C@@](O)(C(=O)CO)C[C@@H]3O[C@H]1C[C@H](N)[C@H](O)[C@H](C)O1 [DOXORUBICIN]
Death (Mus musculus [23]): 0
T/C (Mus musculus [24]): 16%
Log kill (Mus musculus [25]): 1.5
Weight loss (Mus musculus [26]): -12%

COc1ccc(C[C@H]2NC(=O)/C=C/C[C@@H]([C@H](C)[C@@H](O)[C@@H](Cl)c3ccc(COC(=O)CN)cc3)OC(=O)[C@H](CC(C)C)OC(=O)C(C)(C)CNC2=O)cc1Cl.Cl
T/C (Mus musculus [27]): 0%
T/C (Mus musculus [28]): 0%
Death (Mus musculus [29]): 0
T/C (Mus musculus [30]): 0%
Death (Mus musculus [31]): 3
Weight loss (Mus musculus [32]): -20%
IC50 (CCRF-CEM): 0.013 nM
Death (Mus musculus [33]): 0
Weight loss (Mus musculus [34]): -4%
Weight loss (Mus musculus [35]): -2%

COc1ccc(C[C@H]2NC(=O)/C=C/C[C@@H]([C@H](C)[C@@H](O)[C@@H](Cl)c3cccc(C)c3)OC(=O)[C@H](CC(C)C)OC(=O)C(C)(C)CNC2=O)cc1Cl
T/C (Mus musculus [36]): 46%
IC50 (CCRF-CEM): 0.3 nM
T/C (Mus musculus [37]): 0%
Death (Mus musculus [38]): 0
Death (Mus musculus [39]): 0
Weight loss (Mus musculus [40]): 7%
Weight loss (Mus musculus [41]): 12%
